Data set [1] deals with T1, Adenosine kinase (Homo sapiens, UniProt P55263). Put plainly: Drug level assessed as human ADK-mediated compound formation treated with adenosine at 50 uM after 30 mins by HPLC analysis. It is filed as ADME. To be noted: 0.5 h.
For data set [2], the system named is BJ. The data set is described as follows: Cytotoxicity against human BJ cells assessed as cell growth inhibition after 72 hrs by MTS assay. The format is cell-based. In a few lines: (§1)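 Cells were exposed to compound for 3 days, then stained with MTS as a quantitative metabolic read-out. IC50 is the concentration that inhibits cell growth by 50%.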
A general note: Formazan colour is commonly taken as a measure of viable cells.

For data set [3], the system named is MRC5. Put plainly: Cytotoxicity against human MRC5 cells assessed as cell growth inhibition after 72 hrs by MTS assay. The format is cell-based. The following applies: MRC5, 72 h. Summed up: as §1
Data set [4] in a line: Cytotoxicity against mrp-1/mdr-1 overexpressing human CEM-DNR-bulk cells assessed as cell growth inhibition after 72 hrs by MTS assay. It is filed as functional, cell-based. Summed up:
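Cells were exposed to compound for 3 days, then stained with MTS as a quantitative metabolic read-out.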

Data set [5] deals with HCT-116. Put plainly: Cytotoxicity against human HCT116 cells assessed as cell growth inhibition after 72 hrs by MTS assay. It is filed as functional, cell-based. The following applies: HCT-116, 72 h. Summed up:
as §1

The subject of data set [6] is HCT-116. Put plainly: Cytotoxicity against p53 deficient human HCT116 cells assessed as cell growth inhibition after 72 hrs by MTS assay. It is filed as functional, cell-based. The following applies: HCT-116, 72 h. In a few lines: as §1
The test system of data set [7] is K562. The data set is described as follows: Cytotoxicity against human K562 cells assessed as cell growth inhibition after 72 hrs by MTS assay. The format is functional, cell-based. The following applies: K562, 72 h. Summed up:
as §1

A short description of data set [8]: Cytotoxicity against human K562-TAX cells assessed as cell growth inhibition after 72 hrs by MTS assay. It is filed as functional, cell-based. In a few lines:
as §1

In data set [9] the test system is U2OS. Put plainly: Cytotoxicity against human U2OS cells assessed as cell growth inhibition after 72 hrs by MTS assay. It is filed as functional, cell-based.
In data set [10] the test system is HL-60. The data set is described as follows: Cytotoxicity against human HL60 cells assessed as reduction in cell viability after 72 hrs by XTT assay. The following applies: HL-60, 72 h. The format is functional, cell-based. Summed up: (§2)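 Cells were incubated with compound for 3 days. Viability was then measured with the XTT tetrazolium assay.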
The test system of data set [11] is HepG2. The data set is described as follows: Cytotoxicity against human HepG2 cells assessed as reduction in cell viability after 72 hrs by XTT assay. It is filed as functional, cell-based. The following applies: HepG2, 72 h. Summed up:
as §2

The test system of data set [12] is HeLa S3. Put plainly: Cytotoxicity against human HeLaS3 cells assessed as reduction in cell viability after 72 hrs by XTT assay. The format is functional, cell-based. To be noted: HeLa S3, 72 h. Summed up:
as §2

The subject of data set [13] is A549. Put plainly: Cytotoxicity against human A549 cells assessed as cell growth inhibition after 72 hrs by MTS assay. The format is functional, cell-based. To be noted: A549, 72 h. In a few lines:
as §1

In data set [14] the target is T1, Adenosine kinase. Put plainly: Drug metabolism in human BJ cells assessed as ADK-mediated 4-Methylsulfanyl-8-(beta-D-ribofuranosyl)-8H-thieno[3,2:4,5]-pyrrolo[2,3-d]pyrimidine-5-O-monophosphate Sodium Salt formation per 5 x10^5 cells at 1 umol/L after 1 hr by UPLC-MS/MS analysis. The format is ADME, cell-based. To be noted: 1 µM.
Data set [15] addresses T1, Adenosine kinase. The data set is described as follows: Drug metabolism in human HCT116 cells assessed as ADK-mediated 4-Methylsulfanyl-8-(beta-D-ribofuranosyl)-8H-thieno[3,2:4,5]-pyrrolo[2,3-d]pyrimidine-5-O-monophosphate Sodium Salt formation per 5 x10^5 cells at 1 umol/L after 1 hr by UPLC-MS/MS analysis. The following applies: 1 µM. The format is ADME, cell-based.

The target of data set [16] is T1, Adenosine kinase. The data set is described as follows: Drug metabolism in human BJ cells assessed as ADK-mediated 4-Methylsulfanyl-8-(beta-D-ribofuranosyl)-8H-thieno[3,2:4,5]-pyrrolo[2,3-d]pyrimidine-5-O-monophosphate Sodium Salt formation per 5 x10^5 cells at 1 umol/L after 3 hrs by UPLC-MS/MS analysis. The format is ADME, cell-based. The following applies: 1 µM.

Data set [17] has as its target T1, Adenosine kinase. The data set is described as follows: Drug metabolism in human HCT116 cells assessed as ADK-mediated 4-Methylsulfanyl-8-(beta-D-ribofuranosyl)-8H-thieno[3,2:4,5]-pyrrolo[2,3-d]pyrimidine-5-O-monophosphate Sodium Salt formation per 5 x10^5 cells at 1 umol/L after 3 hrs by UPLC-MS/MS analysis. It is filed as ADME, cell-based. The following applies: 1 µM.

Data set [18] has as its target T1, Adenosine kinase. The data set is described as follows: Drug metabolism in human BJ cells assessed as ADK-mediated 4-Methylsulfanyl-8-(beta-D-ribofuranosyl)-8H-thieno[3,2:4,5]-pyrrolo[2,3-d]pyrimidine-5-O-monophosphate Sodium Salt formation per 5 x10^5 cells at 10 umol/L after 1 hr by UPLC-MS/MS analysis. The following applies: 10 µM. The format is ADME, cell-based.

The target of data set [19] is T1, Adenosine kinase. Put plainly: Drug metabolism in human HCT116 cells assessed as ADK-mediated 4-Methylsulfanyl-8-(beta-D-ribofuranosyl)-8H-thieno[3,2:4,5]-pyrrolo[2,3-d]pyrimidine-5-O-monophosphate Sodium Salt formation per 5 x10^5 cells at 10 umol/L after 1 hr by UPLC-MS/MS analysis. The format is ADME, cell-based. The following applies: 10 µM.
Data set [20] addresses T1, Adenosine kinase. Put plainly: Drug metabolism in human BJ cells assessed as ADK-mediated 4-Methylsulfanyl-8-(beta-D-ribofuranosyl)-8H-thieno[3,2:4,5]-pyrrolo[2,3-d]pyrimidine-5-O-monophosphate Sodium Salt formation per 5 x10^5 cells at 10 umol/L after 3 hrs by UPLC-MS/MS analysis. It is filed as ADME, cell-based. The following applies: 10 µM.
Data set [21] addresses T1, Adenosine kinase. Put plainly: Drug metabolism in human HCT116 cells assessed as ADK-mediated 4-Methylsulfanyl-8-(beta-D-ribofuranosyl)-8H-thieno[3,2:4,5]-pyrrolo[2,3-d]pyrimidine-5-O-monophosphate Sodium Salt formation per 5 x10^5 cells at 10 umol/L after 3 hrs by UPLC-MS/MS analysis. It is filed as ADME, cell-based. To be noted: 10 µM.
Data set [22] has as its target T1, Adenosine kinase. The data set is described as follows: Drug level in human BJ cells assessed as ADK-mediated compound formation treated with 4-Methylsulfanyl-8-(beta-D-ribofuranosyl)-8H-thieno[3',2':4,5]-pyrrolo[2,3-d]pyrimidine at 1 umol/L after 1 hr by UPLC-MS/MS analysis. The format is ADME, cell-based.
Data set [23] addresses T1, Adenosine kinase. The data set is described as follows: Drug level in human BJ cells assessed as ADK-mediated compound formation treated with 4-Methylsulfanyl-8-(beta-D-ribofuranosyl)-8H-thieno[3',2':4,5]-pyrrolo[2,3-d]pyrimidine at 1 umol/L after 3 hrs by UPLC-MS/MS analysis. It is filed as ADME, cell-based.
Data set [24] has as its target T1, Adenosine kinase. Put plainly: Drug level in human BJ cells assessed as ADK-mediated compound formation treated with 4-Methylsulfanyl-8-(beta-D-ribofuranosyl)-8H-thieno[3',2':4,5]-pyrrolo[2,3-d]pyrimidine at 10 umol/L after 1 hr by UPLC-MS/MS analysis. It is filed as ADME, cell-based.
Data set [25] has as its target T1, Adenosine kinase. Put plainly: Drug level in human BJ cells assessed as ADK-mediated compound formation treated with 4-Methylsulfanyl-8-(beta-D-ribofuranosyl)-8H-thieno[3',2':4,5]-pyrrolo[2,3-d]pyrimidine at 10 umol/L after 3 hrs by UPLC-MS/MS analysis. The format is ADME, cell-based.
In data set [26] the target is T1, Adenosine kinase. The data set is described as follows: Drug level in human HCT116 cells assessed as ADK-mediated compound formation treated with 4-Methylsulfanyl-8-(beta-D-ribofuranosyl)-8H-thieno[3',2':4,5]-pyrrolo[2,3-d]pyrimidine at 1 umol/L after 1 hr by UPLC-MS/MS analysis. It is filed as ADME, cell-based.
Data set [27] concerns the target T1, Adenosine kinase. The data set is described as follows: Drug level in human HCT116 cells assessed as ADK-mediated compound formation treated with 4-Methylsulfanyl-8-(beta-D-ribofuranosyl)-8H-thieno[3',2':4,5]-pyrrolo[2,3-d]pyrimidine at 1 umol/L after 3 hrs by UPLC-MS/MS analysis. The format is ADME, cell-based.
Data set [28] has as its target T1, Adenosine kinase. Put plainly: Drug level in human HCT116 cells assessed as ADK-mediated compound formation treated with 4-Methylsulfanyl-8-(beta-D-ribofuranosyl)-8H-thieno[3',2':4,5]-pyrrolo[2,3-d]pyrimidine at 10 umol/L after 1 hr by UPLC-MS/MS analysis. It is filed as ADME, cell-based.
Data set [29] addresses T1, Adenosine kinase. The data set is described as follows: Drug level in human HCT116 cells assessed as ADK-mediated compound formation treated with 4-Methylsulfanyl-8-(beta-D-ribofuranosyl)-8H-thieno[3',2':4,5]-pyrrolo[2,3-d]pyrimidine at 10 umol/L after 3 hrs by UPLC-MS/MS analysis. It is filed as ADME, cell-based.
In data set [30] the target is T1, Adenosine kinase. The data set is described as follows: Drug level assessed as human ADK-mediated compound formation treated with 4-Methylsulfanyl-8-(beta-D-ribofuranosyl)-8H-thieno[3',2':4,5]-pyrrolo[2,3-d]pyrimidine at 50 uM after 30 mins by HPLC analysis. It is filed as ADME. The following applies: 0.5 h.
Data set [31] relates to CCRF-CEM. The data set is described as follows: Cytotoxicity against human CCRF-CEM cells assessed as cell growth inhibition after 72 hrs by MTS assay.

Among the data in ChEMBL document CHEMBL4007430, “Synthesis and Cytostatic and Antiviral Profiling of Thieno-Fused 7-Deazapurine Ribonucleosides” (J Med Chem, 2017) are Drug metabolism and IC50 values, retold here.

T1 sequence (P55263 whole entry): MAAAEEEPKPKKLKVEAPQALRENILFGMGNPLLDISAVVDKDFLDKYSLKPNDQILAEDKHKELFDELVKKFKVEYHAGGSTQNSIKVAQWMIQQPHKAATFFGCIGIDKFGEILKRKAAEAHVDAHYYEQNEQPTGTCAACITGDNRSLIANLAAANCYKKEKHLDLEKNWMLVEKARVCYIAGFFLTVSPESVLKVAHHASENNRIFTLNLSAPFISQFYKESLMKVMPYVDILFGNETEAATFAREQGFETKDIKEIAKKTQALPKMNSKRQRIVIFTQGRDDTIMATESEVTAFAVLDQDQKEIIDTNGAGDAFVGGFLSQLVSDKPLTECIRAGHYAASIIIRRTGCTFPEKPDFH

Consider `Nc1ncnc2c1ncn2[C@@H]1O[C@H](COP(=O)(O)O)[C@@H](O)[C@H]1O` [ADENOSINE PHOSPHATE], for which, in data set [1], the Drug metabolism entry is “Metabolite_Detected”.

Broadly, the IC50 is the midpoint of a concentration-inhibition curve. On to `CSc1ncnc2c1c1ccsc1n2[C@@H]1O[C@H](COP(=O)([O-])O)[C@@H](O)[C@H]1O.[Na+]`, for which the IC50 is 730 nM in data set [2]; above 50000 nM in [3]; above 50000 nM in data set [4]; 250 nM in [5]; 260 nM in data set [6]; 1320 nM in [7]. The IC50 in data set [8] was above 50000 nM; in data set [9], 2590 nM; in [10], 770 nM; in data set [11], 770 nM; in [12], 2190 nM; in data set [13] it was above 50000 nM. The IC50 in [31] turned out to be 190 nM. Further, the Drug metabolism in data set [14] is 13.8 pmol; in data set [15], 76.2 pmol; in data set [16] it was 4933.3 pmol; in data set [17] it was 75.6 pmol; in data set [18] it was 6694.3 pmol; in data set [19], 98.5 pmol. For the same compound, the Drug metabolism in data set [20] is 6862.8 pmol; in data set [21], 144.3 pmol; in [22] it was “Metabolite_Detected”; in [23] it was “Metabolite_Detected”; in [24], “Metabolite_Detected”; in data set [25], “Metabolite_Detected”. The Drug metabolism entry in data set [26], in data set [27], in data set [28], in data set [29] and in data set [30] was “Metabolite_Detected” in each case.
